Test results from ChEMBL document CHEMBL1150225, “Cytotoxic cholestane glycosides from the bulbs of Ornithogalum saundersiae” (J Nat Prod, 2001).

Tested on: HL-60
Assay: Cytotoxicity against human HL60 cells after 72 hrs by MTT assay
Format: functional, cell-based
Details: HL-60, 72 h
In short: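 HL-60 leukemia cells kept in RPMI 1640 with 10% fetal bovine serum, L-glutamine, 100 units/mL penicillin and 100 μg/mL streptomycin. Cells at 3 × 10^4 cells/mL exposed continuously to compound for 72 h. Growth read by MTT reduction. IC50 (50% inhibition) calculated from each compound's dose–response curve.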

`COc1ccc(C(=O)O[C@H]2[C@H](O[C@@H]3[C@@H](OC(C)=O)[C@H](O[C@H]4C[C@H]5[C@@H]6CC=C7C[C@@H](O)CC[C@]7(C)[C@H]6CC[C@]5(C)[C@@]4(O)[C@H](C)C(=O)CCC(C)C)OC[C@@H]3O)OC[C@@H](O[C@@H]3O[C@H](CO)[C@@H](O)[C@H](O)[C@H]3O)[C@@H]2O)cc1OC` was tested, and the IC50 was 16 nM.
